Key:
[1] = test system: Canis familiaris; test: % ectopic beats was measured in anesthetized dog at 0.053 dose; format: functional, Canis lupus familiaris, Heart; settings: in the assay text read “unanesthetized” for “anesthetized”
Outline: (§1)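 Adult female dogs (6.7–14.5 kg) had the left anterior descending coronary artery ligated in two stages the day before testing. Dogs were unanesthetized. Ectopic beats (% of ventricular rate) and mean arterial pressure were read at maximal antiarrhythmic effect against the cumulative dose.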

[2] = test system: Canis familiaris; test: MABP value was measured in anesthetized dog at 0.053 dose; format: functional, Canis lupus familiaris; settings: in the assay text read “unanesthetized dog” for “anesthetized dog”
Outline: (§2)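 Adult female dogs (6.7–14.5 kg) had two-stage ligation of the left anterior descending coronary artery the day before testing. After control ventricular rate, % ectopic beats and mean arterial pressure were recorded, the drug (HCl salt, isotonic solution) was infused iv without anesthesia at 0.1, 0.5 or 1.0 (mg/kg)/min, mostly 0.5. Infusion continued until the arrhythmia was abolished or cardiovascular/CNS toxicity appeared. Cumulative dose is given in mmol/kg; toxicity included convulsion and P-R prolongation ≥25%.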

[3] = organism: Mus musculus; test: Percentage toxicity measured as loss of righting reflex.; format: organism-based; settings: in vivo
Outline: (§3)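 Mice (groups of 10) were dosed sc with drug in 0.9% saline and watched for 20 min for overt toxicity (ataxia, convulsions, loss of righting reflex, death) before chloroform exposure.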

[4] = Percentage toxicity measured as death of mice.; format: organism-based; design: concentration or dose not given beside the values; settings: mouse, in vivo; read-out: Death
[5] = test system: Canis familiaris; test: % ectopic beats was measured in unanesthetized dog at 0.058 dose
[6] = test system: Canis familiaris; test: Ventricular rate was measured in anesthetized dog at 0.023 dose; format: functional, Canis lupus familiaris, Heart; settings: in the assay text read “unanesthetized” for “anesthetized”; outline: as §2
[7] = Volume of distribution was measured at given dose of 83 umol/kg; format: ADME, organism-based; settings: in vivo
Outline: (§4)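 In dogs given iv infusions, blood samples were alkaline-extracted (pH 10.3) into methylene chloride and derivatized with heptafluorobutyrylimidazole. Concentrations were measured by GC-FID against an internal standard using standard curves. Clearance was total dose ÷ blood-level AUC (zero to infinity), and volume of distribution was clearance ÷ elimination rate constant.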

[8] = test system: Canis familiaris; test: MABP value was measured in anesthetized dog at 0.018 dose; format: functional, Canis lupus familiaris; settings: in the assay text read “unanesthetized dog” for “anesthetized dog”; outline: as §1
[9] = test system: Canis familiaris; test: Blood level was measured in anesthetized dog at 0.023 dose; format: functional, Canis lupus familiaris
[10] = organism: Canis familiaris; test: The dose at which toxicity was measured; 0.065; 0.0182; format: organism-based, Canis lupus familiaris; settings: dog, in vivo; outline: as §2
[11] = organism: Canis familiaris; test: The Maximum dose of the compound; format: functional, Canis lupus familiaris; outline: as §2
[12] = test system: Canis familiaris; test: Blood level was measured in anesthetized dog at 0.058 dose; format: functional, Canis lupus familiaris
[13] = organism: Mus musculus; test: Percentage toxicity measured as convulsions.; format: organism-based; settings: in vivo; outline: as §3
[14] = test system: Canis familiaris; test: % ectopic beats was measured in anesthetized dog at 0.018 dose; format: functional, Canis lupus familiaris, Heart; settings: in the assay text read “unanesthetized” for “anesthetized”; outline: as §1
[15] = test system: Canis familiaris; test: Ventricular rate was measured in anesthetized dog at 0.018 dose; format: functional, Canis lupus familiaris, Heart; settings: in the assay text read “unanesthetized dog” for “anesthetized dog”; outline: as §2
[16] = test system: Canis familiaris; test: MABP value was measured in anesthetized dog at 0.058 dose; format: functional, Canis lupus familiaris; settings: in the assay text read “unanesthetized dog” for “anesthetized dog”; outline: as §2
[17] = Volume of distribution was measured at given dose of 227 uM/kg; format: ADME, organism-based; settings: in vivo; outline: as §4
[18] = test system: Canis familiaris; test: MABP value was measured in anesthetized dog at 0.023 dose; format: functional, Canis lupus familiaris; settings: in the assay text read “unanesthetized dog” for “anesthetized dog”; outline: as §1
[19] = test system: Canis familiaris; test: Ventricular rate was measured in anesthetized dog at 0.058 dose; format: functional, Canis lupus familiaris, Heart; settings: in the assay text read “unanesthetized” for “anesthetized”
Outline: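 Adult female dogs (6.7–14.5 kg) had ventricular arrhythmias from two-stage ligation of the left anterior descending coronary artery the day before. Ventricular rate (bpm) was read at maximal antiarrhythmic effect against cumulative dose.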

[20] = test system: Canis familiaris; test: % ectopic beats was measured in anesthetized dog at 0.015 dose; format: functional, Canis lupus familiaris, Heart; settings: in the assay text read “unanesthetized” for “anesthetized”; outline: as §1
[21] = test system: Canis familiaris; test: Blood level was measured in anesthetized dog at 0.038 dose; format: functional, Canis lupus familiaris
[22] = test system: Canis familiaris; test: % ectopic beats was measured in anesthetized dog at 0.038 dose; format: functional, Canis lupus familiaris, Heart; settings: in the assay text read “unanesthetized” for “anesthetized”; outline: as §1
[23] = test system: Canis familiaris; test: Blood level was measured in anesthetized dog at 0.015 dose; format: functional, Canis lupus familiaris
[24] = test system: Canis familiaris; test: MABP value was measured in anesthetized dog at 0.015 dose; format: functional, Canis lupus familiaris; settings: in the assay text read “unanesthetized dog” for “anesthetized dog”; outline: as §1
[25] = test system: Canis familiaris; test: Blood level was measured in anesthetized dog at 0.053 dose; format: functional, Canis lupus familiaris
[26] = test system: Canis familiaris; test: Ventricular rate was measured in anesthetized dog at 0.015 dose; format: functional, Canis lupus familiaris, Heart; settings: in the assay text read “unanesthetized dog” for “anesthetized dog”; outline: as §2
[27] = test system: Canis familiaris; test: Ventricular rate was measured in anesthetized dog at 0.053 dose; format: functional, Canis lupus familiaris, Heart; settings: in the assay text read “unanesthetized dog” for “anesthetized dog”; outline: as §2
[28] = Total body clearance was measured at given dose; format: ADME
Outline: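 Blood levels came from the iv-infused dogs, measured by GC-FID after methylene chloride extraction and heptafluorobutyryl derivatization with an internal standard. Total body clearance was total dose divided by the blood-level AUC (zero to infinity); volume of distribution was clearance divided by the elimination rate constant.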

[29] = test system: Canis familiaris; test: Blood level was measured in anesthetized dog at 0.018 dose; format: functional, Canis lupus familiaris
[30] = test system: Canis familiaris; test: MABP value was measured in anesthetized dog at 0.038dose; format: functional, Canis lupus familiaris; settings: in the assay text read “unanesthetized dog” for “anesthetized dog”; outline: as §2
[31] = test system: Canis familiaris; test: Ventricular rate was measured in anesthetized dog at 0.038 dose; format: functional, Canis lupus familiaris, Heart; settings: in the assay text read “unanesthetized dog” for “anesthetized dog”; outline: as §2
[32] = test system: Mus musculus; test: Protection against chloroform induced arrhythmias was measured in mice after sc administration at given dose; format: functional
Outline: (§5)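 Groups of 10 unanesthetized mice got sc injection of drug in 0.9% saline. After 20 min observation they were placed one by one in chloroform-vapor-saturated air. When breathing stopped, the thorax was opened and the heart inspected by eye; coordinated ventricular contractions counted as protected.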

[33] = test system: Canis familiaris; test: Maximal concentration in dogs after intravenous administration; settings: dog, in vivo
[34] = as above; settings: dog, in vivo
[35] = organism: Canis familiaris; test: Toxicity of blood level was measured; format: organism-based, Canis lupus familiaris; settings: dog, in vivo
Outline: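 In coronary-ligated conscious dogs under iv infusion, blood was sampled at toxicity. Drug was extracted with methylene chloride at pH 10.3 (ammonium citrate/ammonia) with another analogue as internal standard, then derivatized with heptafluorobutyrylimidazole. Assay was GC-FID on 3% JXR, quantified from drug/internal standard peak-height ratio against standard curves; results in μmol/mL.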

[36] = test system: Mus musculus; test: Protection against chloroform induced arrhythmias in mice after subcutaneous administration at 100 mg/kg dose.; format: functional; outline: as §5
[37] = organism: Canis familiaris; test: Nature of toxicity was expressed; A-V convulsion; format: organism-based, Canis lupus familiaris; settings: dog, in vivo; outline: as §2
[38] = organism: Canis familiaris; test: The Maximum dose of the Compound; format: functional, Canis lupus familiaris; outline: as §2
[39] = organism: Mus musculus; test: Percentage toxicity measured as ataxia.; format: organism-based; settings: in vivo; outline: as §3
[40] = test system: Canis familiaris; test: % ectopic beats was measured in anesthetized dog at 0.023 dose; format: functional, Canis lupus familiaris, Heart; settings: in the assay text read “unanesthetized” for “anesthetized”; outline: as §1

Structure (SMILES): CN(C)CCCCN1C(=O)CC2(CCCc3ccc(O)cc32)C1=O (stereo unspecified)
- Etopic beats [1]: 3%
- MABP [2]: 135 mmHg
- Loss of righting reflex [3]: 0%
- mortality [4]: 0%
- Ectopic beats [5]: 4%
- Ventricular rate [6]: 138 beats min-1
- Vd [7]: 3.02 L/kg
- MABP [8]: 120 mmHg
- Blood level [9]: 0.02 uM ml-1
- Dose [10]: A-V convulsion
- Dose [11]: 227 µM/kg
- Blood level [12]: 0.017 uM ml-1
- Convulsion [13]: 0%
- Etopic beats [14]: 1%
- Ventricular rate [15]: 150 beats min-1
- MABP [16]: 95 mmHg
- Vd [17]: 3.35 L/kg
- MABP [18]: 110 mmHg
- Ventricular rate [19]: 171 beats min-1
- Etopic beats [20]: 0%
- Blood level [21]: 0.023 uM ml-1
- Etopic beats [22]: 0%
- Blood level [23]: 0.024 uM ml-1
- MABP [24]: 85 mmHg
- Blood level [25]: 0.028 uM ml-1
- Ventricular rate [26]: 165 beats min-1
- Ventricular rate [27]: 183 beats min-1
- ClB [28]: 17.5 mL/min/kg
- clearance ([28]; ClB): 31.6 mL/min/kg
- Blood level [29]: 0.022 uM ml-1
- MABP [30]: 105 mmHg
- Ventricular rate [31]: 171 beats min-1
- ED50 [32]: 160 µmol/kg
- Cmax [33]: 30 µM
- Cmax [34]: 37 µM
- Blood level [35]: 12 µM
- Protection [36]: 100%
- Nature [37]: A-V convulsion
- Dose [38]: 83 µM/kg
- Ataxia [39]: 0%
- Etopic beats [40]: 93%

— ChEMBL document CHEMBL1121715, “New antiarrhythmic agents. 4. 1'-(Aminoalkyl)-1,2,3,4-tetrahydronaphthalene-1-spiro-3'-pyrrolidine-2',5'-dione derivatives” (J Med Chem, 1981)
